Experimental findings from PubChem BioAssay AID2648 (Johns Hopkins Ion Channel Center, 2010) are described below.

The whole screen tested about 310,000 compounds, of which about 1,100 (0.35%) were called active.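 How the source made its calls: active means fluorescence ratio B-score, a plate-corrected score, at least three library SD, with initial intensity B-score within 5 SD; inactive means the rest.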 Shown is part of a subset that was picked to be rich in actives.

Chain of Potassium voltage-gated channel subfamily KQT member 1 (Homo sapiens) (P51787 whole entry, looked up): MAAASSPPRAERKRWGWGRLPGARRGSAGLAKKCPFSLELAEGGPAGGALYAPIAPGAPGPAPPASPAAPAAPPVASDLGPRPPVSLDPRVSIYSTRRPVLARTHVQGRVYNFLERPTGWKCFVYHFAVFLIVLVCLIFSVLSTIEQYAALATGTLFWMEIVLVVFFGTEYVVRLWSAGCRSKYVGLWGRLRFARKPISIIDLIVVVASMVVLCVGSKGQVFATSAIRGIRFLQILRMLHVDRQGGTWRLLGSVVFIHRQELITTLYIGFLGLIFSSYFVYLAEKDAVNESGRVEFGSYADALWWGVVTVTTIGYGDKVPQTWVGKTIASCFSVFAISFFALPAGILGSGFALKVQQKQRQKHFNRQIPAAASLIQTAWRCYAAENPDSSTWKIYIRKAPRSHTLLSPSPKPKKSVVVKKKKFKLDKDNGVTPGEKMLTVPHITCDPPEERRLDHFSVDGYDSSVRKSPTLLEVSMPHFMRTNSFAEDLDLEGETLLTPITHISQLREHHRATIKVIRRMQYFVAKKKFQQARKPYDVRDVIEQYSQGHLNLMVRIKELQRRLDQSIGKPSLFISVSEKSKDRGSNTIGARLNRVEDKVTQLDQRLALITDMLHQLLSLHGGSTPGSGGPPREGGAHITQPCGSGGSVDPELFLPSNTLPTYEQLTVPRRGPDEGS

The test has as its target Potassium voltage-gated channel subfamily KQT member 1 (Homo sapiens) (UniProt P51787). The test can be described thus: potentiators or activators of KCNQ1 channel, primary screen, cell-based, thallium flux, high-throughput (AID 2648). Conditions: CHO-K1 KCNQ1, thallium flux FluxOR fluorescence, at 10 µM; hits give high values. In a few lines:
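Assay system: CHO-K1 cells stably expressing KCNQ1; Medium: assay buffer with matched DMSO; Also added: K+/Tl+ depolarizing stimulus; Dosing: single dose; Timing: dye 90 min, compound 20 min, room temperature; Measured by: kinetic FluxOR thallium fluorescence, 10-s 1-Hz baseline, 110-s post-stimulus read; Read-out: peak-minus-minimum fluorescence over initial fluorescence, negative-control normalized, B-scored.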
`O=C(NC1CCCCC1)c1ccc(-c2ccc(Cl)cc2)o1`: the B-score entry is “inactive”.

For `CC1CCN(C(=O)c2ccc(S(=O)(=O)Cc3cc(F)ccc3F)c([N+](=O)[O-])c2)CC1`, the B-score result was “inactive”.

For the compound `O=c1c2ccccc2[nH]c(=S)n1CCN1CCC(=C(c2ccc(F)cc2)c2ccc(F)cc2)CC1`, the B-score result is “inactive”.

Consider `Cc1ccc(N(CC(=O)NC2CCCCC2)C(=O)CCCC(=O)Nc2ccccn2)c(C)c1`, for which the B-score result was “inactive”.

Regarding `O=C1CCCc2c1nc(-c1cccc(Cl)c1)n2O`, the B-score entry was “inactive”.

For `CCNC(=S)Nc1ccc(OC(F)(F)F)cc1`, the B-score entry was “inactive”.

Regarding `Clc1ccc(C[n+]2cc(-c3ccc(Cl)cc3)n3c2CCC3)cc1`, the B-score result is “inactive”.

Regarding `COc1cccc2cc(C(=O)NCc3ccc(C)cc3)c(=N)oc12`, the B-score result is “inactive”.

For the compound `Cc1nn(C)c(C(=O)NNC(=S)NC2CCCCC2)c1Cl`, the B-score entry is “inactive”.

Turning to `O=C(Oc1ccc(Br)cc1)c1cccnc1`, the B-score result is “inactive”.

For the compound `CC(=O)c1c(C)[nH]c(C(=O)OCC(=O)Nc2sc3c(c2C#N)CCCC3)c1C`, the B-score result was “inactive”.

Take `O=C(N1CCOCC1)N1CCOCC1`: the B-score result was “inactive”.

With `Cc1ccc(S(=O)(=O)Nc2ccc3ncccc3c2)cc1`, the B-score entry was “inactive”.

As for `CC(=O)N(CCCN(C)C)c1nc2ccc(C)cc2s1`, the B-score result is “inactive”.

Consider `Oc1c(Cl)cc(Cl)cc1/C=N/c1ncn[nH]1`, for which the B-score was 9 (active).

On to `CCN(CC)S(=O)(=O)c1ccc(Cl)c(NC(=O)c2ccncc2)c1`, for which the B-score result was “inactive”.

For the compound `S=c1ccc2ccccc2[nH]1`, the B-score entry was “inactive”.

For `O=c1c2cc(Br)ccc2nc(-c2cccc(Cl)c2)n1O`, the B-score was 89 (active).

For the compound `COC(=O)c1sc(NC(=S)NC(=O)c2ccc(C)cc2)nc1C`, the B-score was 18 (active).

In the case of `Cc1ccc(CNC(=O)CCC(=O)N2CC(C)Sc3ccccc32)cc1` (stereo unspecified), the B-score result was “inactive”.

`CN(CC(=O)Nc1ccccc1C(F)(F)F)C(=O)Cc1ccccc1F`: the B-score result was “inactive”.

Turning to `O=C(NC(=S)NC1CCCCC1)c1ccc(Cl)cc1`, the B-score was 9 (active).

As for `O=S(=O)(Nc1cccc(-c2ccc(N3CCOCC3)nn2)c1)c1ccc(Cl)c(Cl)c1`, the B-score result was “inactive”.

As to `CCC1(C)Cc2c(sc3[nH]c(=S)n(Cc4ccccc4)c(=O)c23)CO1` (stereo unspecified), the B-score was 57 (active).

Regarding `Cc1cccc(NC(=S)NC(=O)c2ccc(Br)o2)c1`, the B-score was 25 (active).

As to `O=C(Oc1c(-c2ccco2)oc2ccccc2c1=O)c1cccnc1`, the B-score was 15 (active).

In the case of `Cc1ccc(C(=O)NC(=S)Nc2ccccc2C)cc1`, the B-score entry is “inactive”.

On to `Cc1cccc(/C(N)=N/OC(=O)c2ccccc2Cl)c1`, for which the B-score result is “inactive”.

As for `CC(C)COC(=O)C1C2C=CC3(CN(C(C)c4ccc(Br)cc4)C(=O)C13)O2` (stereo unspecified), the B-score result was “inactive”.

For `COC(=O)c1sccc1NS(=O)(=O)c1ccc(F)cc1F`, the B-score result is “inactive”.

As to `O=C(Nc1ccc(CN2CCOCC2)cc1)c1cc(Cl)ccc1Cl`, the B-score result was “inactive”.

`O=[N+]([O-])c1ccccc1S(=O)(=O)Nc1cccc2cccnc12`: the B-score entry is “inactive”.

On to `O=C(NCCc1ccco1)C(=O)NCCC1CCCCN1S(=O)(=O)c1ccccc1` (stereo unspecified), for which the B-score result is “inactive”.

As to `Cc1ccc(-n2c(C)cc(/C=N\NC(=O)CC(=O)NC(C)C)c2C)cc1`, the B-score result was “inactive”.

With `CN(C)CCCn1c(=O)n(Cc2ccccc2)c(=O)c2c3c(sc21)CCCCC3`, the B-score entry was “inactive”.

For the compound `CCc1nccn1CCC(=O)N1CCCC(N2CCN(c3ccccc3F)CC2)C1` (stereo unspecified), the B-score result was “inactive”.
